Blank lines part the entries; values can stand above or below the compound they belong to. Active and inactive are the calls of the source. No cut-off for these calls is given here.
How the values were obtained:
Pancreatic alpha-amylase [1] = biological target: T1, Pancreatic alpha-amylase (Homo sapiens, UniProt P04746); assay: Inhibition of human pancreatic alpha-amylase assessed as hydrolysis of G3F by Dixon plot analysis
T1 sequence (P04746 whole entry): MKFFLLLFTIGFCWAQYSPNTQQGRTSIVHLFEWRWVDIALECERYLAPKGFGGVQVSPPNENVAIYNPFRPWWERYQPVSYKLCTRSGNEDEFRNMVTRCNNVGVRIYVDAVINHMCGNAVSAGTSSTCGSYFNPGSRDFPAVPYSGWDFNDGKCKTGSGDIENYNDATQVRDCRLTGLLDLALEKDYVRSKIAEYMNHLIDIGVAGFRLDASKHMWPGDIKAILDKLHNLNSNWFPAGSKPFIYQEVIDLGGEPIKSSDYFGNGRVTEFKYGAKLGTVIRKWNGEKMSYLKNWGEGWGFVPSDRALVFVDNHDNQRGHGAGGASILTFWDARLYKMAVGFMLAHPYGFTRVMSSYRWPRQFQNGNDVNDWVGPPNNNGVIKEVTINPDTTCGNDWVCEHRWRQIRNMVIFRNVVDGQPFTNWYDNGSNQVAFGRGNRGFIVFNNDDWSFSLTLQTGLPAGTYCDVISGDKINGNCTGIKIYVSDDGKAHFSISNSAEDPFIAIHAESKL

[2] = Inhibition of malt alpha-amylase; conditions: concentration not given here
Pancreatic alpha-amylase [3] = biological target: T1, Pancreatic alpha-amylase; assay: Inhibition of human pancreatic alpha-amylase
Alpha-amylase 1A [4] = biological target: T2, Alpha-amylase 1A (Homo sapiens, UniProt P0DUB6); assay: Non-competitive inhibition of human salivary alpha-amylase using GalG2CNP as substrate assessed as CNP liberation by Lineweaver-Burk plot analysis
T2 sequence (P0DUB6 whole entry): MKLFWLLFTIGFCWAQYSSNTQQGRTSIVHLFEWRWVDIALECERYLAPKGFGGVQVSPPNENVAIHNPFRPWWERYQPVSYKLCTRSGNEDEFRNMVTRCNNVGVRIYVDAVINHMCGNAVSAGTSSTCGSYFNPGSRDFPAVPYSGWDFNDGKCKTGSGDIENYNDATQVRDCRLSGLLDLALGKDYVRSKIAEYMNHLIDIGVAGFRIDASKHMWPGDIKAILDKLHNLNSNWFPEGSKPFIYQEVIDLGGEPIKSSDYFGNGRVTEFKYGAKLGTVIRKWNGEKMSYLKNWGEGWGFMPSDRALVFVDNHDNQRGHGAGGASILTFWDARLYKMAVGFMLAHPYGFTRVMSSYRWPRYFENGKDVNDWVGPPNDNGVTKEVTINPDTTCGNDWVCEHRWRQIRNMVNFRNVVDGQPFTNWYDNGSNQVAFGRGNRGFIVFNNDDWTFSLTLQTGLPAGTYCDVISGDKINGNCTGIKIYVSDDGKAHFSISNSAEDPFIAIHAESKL
Method in brief: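 Same HSA/GalG2CNP system: 2 nM enzyme, 0.75-4 mM substrate, 50 mM MES pH 6.0 with Ca(OAc)2, NaCl, NaN3, 37°C, CNP followed continuously at 400 nm, inhibitor added from DMSO. Inhibition type was assigned from Lineweaver-Burk plots.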

Alpha-amylase 1A [5] = biological target: T2, Alpha-amylase 1A; assay: Inhibition of human salivary alpha-amylase using GalG2CNP as substrate assessed as CNP liberation by spectrophotometric analysis
Method in brief: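 Chromogenic kinetic assay with 2 nM HSA and 0.75-4 mM GalG2CNP in 50 mM MES pH 6.0 with 5 mM Ca(OAc)2, 51.5 mM NaCl, 152 mM NaN3, 37°C. Substrate and inhibitor (DMSO dilutions) were premixed and the reaction started by adding enzyme. CNP release was followed continuously at 400 nm. IC50 was taken from a four-parameter logistic fit of fractional activity versus inhibitor level, three repeats.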

[6] = Inhibition of Escherichia coli MurC ligase after 15 mins by Malachite green assay
[7] = biological target: T3, Alpha-amylase 1A (Homo sapiens) (UniProt P0DUB6); assay: Potency index, ratio of BAS 04880564 IC50 to compound IC50 for human salivary alpha-amylase
T3 sequence (whole entry): T2 sequence (P0DUB6 whole entry)

Alpha-amylase 1A [8] = biological target: T2, Alpha-amylase 1A; assay: Inhibition of human salivary alpha-amylase using GalG2CNP as substrate by UV-Vis spectrophotometric analysis; conditions: read-out: IC50
[9] = biological target: T3, Alpha-amylase 1A (Homo sapiens); assay: Inhibition of human salivary alpha-amylase using GalG2CNP as substrate at 200 uM by UV-Vis spectrophotometric analysis
Method in brief: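 Single-concentration test at 200 μM inhibitor against human salivary α-amylase (2 nM) with GalG2CNP substrate, 50 mM MES pH 6.0 containing 5 mM Ca(OAc)2, 51.5 mM NaCl, 152 mM NaN3, 37°C. Chloronitrophenol liberation monitored continuously at 400 nm by UV-Vis spectrophotometry.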

Pancreatic alpha-amylase [10] = biological target: T1, Pancreatic alpha-amylase; assay: Competitive inhibition of human pancreatic alpha-amylase by double reciprocal plot analysis
[11] = biological target: T4, Pancreatic alpha-amylase (Homo sapiens) (UniProt P04746); assay: Inhibition of human pancreatic alpha-amylase using CNPG3 as substrate by spectrophotometric analysis in presence of 40 mM G3F as donor compound and 25 mM 5FIdoF as acceptor compound relative to control
T4 sequence (whole entry): T1 sequence (P04746 whole entry)

Pancreatic alpha-amylase [12] = biological target: T1, Pancreatic alpha-amylase; assay: Inhibition of human pancreatic alpha-amylase expressed in Pichia pastoris using amylase as substrate preincubated with substrate for 10 mins followed by protein addition measured every 5 mins
Alpha-amylase 1A [13] = biological target: T2, Alpha-amylase 1A; assay: Inhibition of human salivary alpha-amylase using rice starch as substrate after 12 mins by microplate reader analysis

- Ki (Pancreatic alpha-amylase [1]): 18000 µM
SMILES: OC[C@H]1N/C(=N/O)[C@H](O)[C@@H](O)[C@@H]1O

- inhibition [2]: 99%
SMILES: CC(=O)OCC(OC(C)=O)C1OC(O)=C(O)C1=O (stereo unspecified)

- Ki (Pancreatic alpha-amylase [3]): 0.012 µM
SMILES: CC1OC(OC2C(CO)OC(OCC3OC(O)C(O)C(O)C3O)C(O)C2O)C(O)C(O)C1NC1C=C(CO)C(OC2OC(CO)C(OC3OC(CO)C(O)C(O)C3O)C(O)C2O)C(O)C1O (stereo unspecified)

SMILES: O=C(OC[C@H]1O[C@@H](OC(=O)c2cc(O)c(O)c(O)c2)[C@H](OC(=O)c2cc(O)c(O)c(O)c2)[C@@H](OC(=O)c2cc(O)c(O)c(O)c2)[C@@H]1OC(=O)c1cc(O)c(O)c(O)c1)c1cc(O)c(O)c(O)c1 [PENTAGALLOYL GLUCOSE]
- Ki (Alpha-amylase 1A [4]): 2.6 µM
- IC50 (Alpha-amylase 1A [5]): 2.35 µM

- IC50 [6]: 531 µM
- Ratio IC50 [7]: 0.83
- IC50 (Alpha-amylase 1A [8]): 165 µM
SMILES: NS(=O)(=O)c1ccc(Nc2nc(-c3ccc(O)cc3O)cs2)cc1

- inhibition [9]: inactive
SMILES: CC1=NN(c2ccccc2)C(=O)/C1=C(/NNC(=O)c1ccccc1O)c1ccccc1

- Ki (Pancreatic alpha-amylase [10]): 0.008 µM
SMILES: C[C@@H]1O[C@@H](O[C@@H]2CO[C@@H](Oc3c(O)cc(C4=C(O[C@@H]5O[C@@H](C)[C@H](O)[C@@H](O)[C@H]5O[C@@H]5O[C@H](COC(=O)/C=C/c6ccc(O)c(O)c6)[C@@H](O)[C@H](O)[C@H]5O[C@@H]5O[C@H](CO)[C@@H](O)[C@H](O)[C@H]5O)C(=O)c5c(O)cc(O)cc5C4)cc3O)[C@H](O)[C@H]2O)[C@H](O)[C@H](O)[C@H]1O

- Ki (Pancreatic alpha-amylase [10]): 3.6 µM
SMILES: C[C@@H]1O[C@@H](O[C@@H]2CO[C@@H](Oc3c(O)cc(C4=C(O[C@@H]5O[C@@H](C)[C@H](O)[C@@H](O)[C@H]5O[C@@H]5O[C@H](COC(=O)/C=C/c6ccc(O)cc6)[C@@H](O)[C@H](O)[C@H]5O[C@@H]5O[C@H](CO)[C@@H](O)[C@H](O)[C@H]5O)C(=O)c5c(O)cc(O)cc5C4)cc3O)[C@H](O)[C@H]2O)[C@H](O)[C@H](O)[C@H]1O

- inhibition [11]: 90%
SMILES: OCC1OC(OC2C(O)C(O)C(F)OC2(F)CO)C(O)C(O)C1O (stereo unspecified)

- Ki (Pancreatic alpha-amylase [3]): 0.012 µM
SMILES: C[C@H]1O[C@H](O[C@H]2[C@H](O)[C@@H](O)[C@@H](OC[C@H]3O[C@@H](O)[C@H](O)[C@@H](O)[C@@H]3O)O[C@@H]2CO)[C@H](O)[C@@H](O)[C@@H]1N[C@H]1C=C(CO)[C@@H](O)[C@H](O)[C@H]1O

- IC50 (Pancreatic alpha-amylase [12]): 2.59 µM
SMILES: C[C@H]1O[C@H](O[C@H]2[C@H](O)[C@@H](O)[C@@H](O)O[C@@H]2CO)[C@H](O)[C@@H](O)[C@@H]1NC1=C[C@H](CO)[C@@H](O[C@H]2O[C@H](CO)[C@@H](O[C@H]3O[C@H](CO)[C@@H](O)[C@H](O)[C@H]3O)[C@H](O)[C@H]2O)[C@H](O)[C@H]1O

- Ki (Pancreatic alpha-amylase [10]): 6.1 µM
SMILES: COc1cc(/C=C/C(=O)OC[C@H]2O[C@@H](O[C@H]3[C@H](OC4=C(c5cc(O)c(O[C@@H]6OC[C@@H](O[C@@H]7O[C@@H](C)[C@H](O)[C@@H](O)[C@H]7O)[C@H](O)[C@H]6O)c(O)c5)Cc5cc(O)cc(O)c5C4=O)O[C@@H](C)[C@H](O)[C@H]3O)[C@H](O[C@@H]3O[C@H](CO)[C@@H](O)[C@H](O)[C@H]3O)[C@@H](O)[C@@H]2O)ccc1O

SMILES: O=C(O[C@@H]1Cc2c(O)cc(O)cc2O[C@@H]1c1cc(O)c(O)c(O)c1)c1cc(O)c(O)c(O)c1 [EPIGALOCATECHIN GALLATE]
- IC50 (Alpha-amylase 1A [13]): 1400 µM

Reference: ChEMBL document CHEMBL3616379, “From carbohydrates to drug-like fragments: Rational development of novel α-amylase inhibitors” (Bioorg Med Chem, 2015)
